# Measured values reported in ChEMBL document CHEMBL5058577, “EUbOPEN Chemogenomics Library 2 (Multiplex)” (2022).
# System: HEK-293T
# Experiment: Multiplex assay against HEK293T
# Type: toxicity, cell-based
# Details: human
# Outline: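 Hoechst33342, BioTracker Green Microtubule Cytoskeleton Dye, MitoTracker Red and Annexin V Alexa Fluor 680 were added to live cells at seeding, and imaging on a CQ1 microscope at 37°C and 5% CO2 followed compound addition. Gating by CellPathfinder machine learning separated cells into Hoechst high-intensity objects or normal cells, then normal cells into healthy, pyknosed or fragmented nuclei, then pyknosed cells into mitotic or apoptotic. Per cents of healthy-nucleus cells are reported for the tubulin, mitochondrial-mass and membrane-permeability phenotypes.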
# [1] = 12 h, 1 µM, compound concentration 1 uM, replicate 1
# [2] = 12 h, 1 µM, compound concentration 1 uM, replicate 2
# [3] = 12 h, 10 µM, compound concentration 10 uM, replicate 1
# [4] = 12 h, 10 µM, compound concentration 10 uM, replicate 2
# [5] = 24 h, 1 µM, compound concentration 1 uM, replicate 1
# [6] = 24 h, 1 µM, compound concentration 1 uM, replicate 2
# [7] = 24 h, 10 µM, compound concentration 10 uM, replicate 1
# [8] = 24 h, 10 µM, compound concentration 10 uM, replicate 2
# [9] = 48 h, 1 µM, compound concentration 1 uM, replicate 1
# [10] = 48 h, 1 µM, compound concentration 1 uM, replicate 2
# [11] = 48 h, 10 µM, compound concentration 10 uM, replicate 1
# [12] = 48 h, 10 µM, compound concentration 10 uM, replicate 2
compound,measurement,setting,value
CN1CCC(C(=O)c2cccc(NC(=O)c3c(F)cc(F)cc3F)n2)CC1,Population Apoptotic (%),[1],32%
same,Population Fragmented Nuclei (%),[1],5%
same,Population Healthy Nuclei (%),[1],82%
same,Population Hoechst High Intensity Objects (%),[1],8%
same,Population Membrane Permeable-Phenotype (%),[1],0%
same,Population Mitochondria Different-Phenotype (%),[1],51%
same,Population Mitotic Cells (%),[1],67%
same,Population Normal (%),[1],91%
same,Population Pyknosed Nuclei (%),[1],11%
same,Population Tubulin-Different-Phenotype (%),[1],31%
same,Total Cell Count,[1],396
same,Population Apoptotic (%),[2],52%
same,Population Hoechst High Intensity Objects (%),[2],7%
same,Population Mitochondria Different-Phenotype (%),[2],59%
same,Population Mitotic Cells (%),[2],47%
same,Population Normal (%),[2],92%
same,Population Pyknosed Nuclei (%),[2],12%
same,Population Tubulin-Different-Phenotype (%),[2],20%
same,Total Cell Count,[2],352
same,Population Apoptotic (%),[3],52%
same,Population Fragmented Nuclei (%),[3],6%
same,Population Healthy Nuclei (%),[3],80%
same,Population Hoechst High Intensity Objects (%),[3],8%
same,Population Membrane Permeable-Phenotype (%),[3],1%
same,Population Mitochondria Different-Phenotype (%),[3],55%
same,Population Mitotic Cells (%),[3],47%
same,Population Normal (%),[3],91%
same,Population Pyknosed Nuclei (%),[3],12%
same,Population Tubulin-Different-Phenotype (%),[3],50%
same,Total Cell Count,[3],445
same,Population Apoptotic (%),[4],53%
same,Population Hoechst High Intensity Objects (%),[4],10%
same,Population Membrane Permeable-Phenotype (%),[4],0%
same,Population Mitochondria Different-Phenotype (%),[4],77%
same,Population Mitotic Cells (%),[4],46%
same,Population Normal (%),[4],89%
same,Population Pyknosed Nuclei (%),[4],13%
same,Total Cell Count,[4],401
same,Population Apoptotic (%),[5],26%
same,Population Fragmented Nuclei (%),[5],11%
same,Population Healthy Nuclei (%),[5],74%
same,Population Hoechst High Intensity Objects (%),[5],4%
same,Population Membrane Permeable-Phenotype (%),[5],0%
same,Population Mitochondria Different-Phenotype (%),[5],30%
same,Population Mitotic Cells (%),[5],73%
same,Population Normal (%),[5],95%
same,Population Pyknosed Nuclei (%),[5],13%
same,Population Tubulin-Different-Phenotype (%),[5],20%
same,Total Cell Count,[5],504
same,Population Apoptotic (%),[6],42%
same,Population Fragmented Nuclei (%),[6],8%
same,Population Healthy Nuclei (%),[6],83%
same,Population Hoechst High Intensity Objects (%),[6],3%
same,Population Mitochondria Different-Phenotype (%),[6],39%
same,Population Mitotic Cells (%),[6],57%
same,Population Normal (%),[6],96%
same,Population Pyknosed Nuclei (%),[6],7%
same,Population Tubulin-Different-Phenotype (%),[6],17%
same,Total Cell Count,[6],478
same,Population Apoptotic (%),[7],25%
same,Population Fragmented Nuclei (%),[7],10%
same,Population Healthy Nuclei (%),[7],76%
same,Population Hoechst High Intensity Objects (%),[7],6%
same,Population Membrane Permeable-Phenotype (%),[7],0%
same,Population Mitochondria Different-Phenotype (%),[7],48%
same,Population Mitotic Cells (%),[7],75%
same,Population Normal (%),[7],93%
same,Population Pyknosed Nuclei (%),[7],13%
same,Population Tubulin-Different-Phenotype (%),[7],41%
same,Total Cell Count,[7],583
same,Population Apoptotic (%),[8],52%
same,Population Fragmented Nuclei (%),[8],8%
same,Population Healthy Nuclei (%),[8],81%
same,Population Hoechst High Intensity Objects (%),[8],8%
same,Population Mitochondria Different-Phenotype (%),[8],64%
same,Population Mitotic Cells (%),[8],47%
same,Population Normal (%),[8],91%
same,Population Pyknosed Nuclei (%),[8],9%
same,Population Tubulin-Different-Phenotype (%),[8],34%
same,Total Cell Count,[8],467
same,Population Apoptotic (%),[9],22%
same,Population Fragmented Nuclei (%),[9],11%
same,Population Healthy Nuclei (%),[9],80%
same,Population Hoechst High Intensity Objects (%),[9],3%
same,Population Membrane Permeable-Phenotype (%),[9],1%
same,Population Mitochondria Different-Phenotype (%),[9],19%
same,Population Mitotic Cells (%),[9],77%
same,Population Normal (%),[9],96%
same,Population Pyknosed Nuclei (%),[9],7%
same,Population Tubulin-Different-Phenotype (%),[9],12%
same,Total Cell Count,[9],884
same,Population Apoptotic (%),[10],34%
same,Population Fragmented Nuclei (%),[10],9%
same,Population Healthy Nuclei (%),[10],84%
same,Population Mitochondria Different-Phenotype (%),[10],24%
same,Population Mitotic Cells (%),[10],65%
same,Population Pyknosed Nuclei (%),[10],5%
same,Population Tubulin-Different-Phenotype (%),[10],10%
same,Total Cell Count,[10],692
same,Population Apoptotic (%),[11],30%
same,Population Fragmented Nuclei (%),[11],13%
same,Population Healthy Nuclei (%),[11],79%
same,Population Hoechst High Intensity Objects (%),[11],4%
same,Population Membrane Permeable-Phenotype (%),[11],0%
same,Population Mitochondria Different-Phenotype (%),[11],35%
same,Population Mitotic Cells (%),[11],69%
same,Population Normal (%),[11],95%
same,Population Pyknosed Nuclei (%),[11],7%
same,Population Tubulin-Different-Phenotype (%),[11],23%
same,Total Cell Count,[11],803
same,Population Apoptotic (%),[12],28%
same,Population Fragmented Nuclei (%),[12],10%
same,Population Healthy Nuclei (%),[12],81%
same,Population Hoechst High Intensity Objects (%),[12],7%
same,Population Mitochondria Different-Phenotype (%),[12],42%
same,Population Mitotic Cells (%),[12],71%
same,Population Normal (%),[12],92%
same,Population Tubulin-Different-Phenotype (%),[12],25%
same,Total Cell Count,[12],671
